Data as given in ChEMBL document CHEMBL3351752, “Discovery and in vivo evaluation of alcohol-containing benzothiazoles as potent dual-targeting bacterial DNA supercoiling inhibitors” (Bioorg Med Chem Lett, 2014).
Converted amounts (≈) assume the structure as drawn.

Assays:
Staphylococcus aureus [1] = test: Antibacterial activity against Staphylococcus aureus ATCC 29213 assessed as growth inhibition; assay type: functional
Streptococcus pyogenes [2] = test: Antibacterial activity against Streptococcus pyogenes 51339 assessed as growth inhibition; assay type: functional
Haemophilus influenzae = test: Antibacterial activity against Haemophilus influenzae 49247 assessed as growth inhibition; assay type: functional
Staphylococcus aureus [3] = test: Antibacterial activity against Staphylococcus aureus ATCC 29213 assessed as growth inhibition in presence of 50% horse serum; assay type: functional
Staphylococcus aureus [4] = test: Inhibition of Staphylococcus aureus DNA gyrase ATPase subunit GyrA2/GyrB2 after 60 mins by malachite green staining assay
[5] = Fraction unbound in mouse plasma by ultracentrifugation; assay type: ADME, cell-free
Outline: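 Compound at 10 µM (1% DMSO) was equilibrated in neat plasma at 37 °C for 60 min. Duplicate aliquots were ultracentrifuged at 250,000g for 4.2 h at 37 °C. Free compound in the plasma-water supernatant was compared with uncentrifuged samples incubated alike. Uncentrifuged samples kept at 20 °C checked degradation, and diltiazem served as stability control. Analysis was by LCMS.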

Staphylococcus aureus [6] = test: Antimicrobial activity against Staphylococcus aureus harboring GyrB T173N mutant assessed as growth inhibition; assay type: functional
Streptococcus pyogenes [7] = test: Antimicrobial activity against Streptococcus pyogenes harboring ParE A53S mutant assessed as growth inhibition; assay type: functional

| Compound | MIC (Staphylococcus aureus [1]) | MIC (Streptococcus pyogenes [2]) | MIC (Haemophilus influenzae) | MIC (Staphylococcus aureus [3]) | inhibitory concentration (Staphylococcus aureus [4]) | fraction unbound [5] | MIC (Staphylococcus aureus [6]) | MIC (Streptococcus pyogenes [7]) |
| --- | --- | --- | --- | --- | --- | --- | --- | --- |
| CCNC(=O)Nc1nc2cc(-c3cnc(C(C)(C)O)nc3)cc(-c3cc(CN4CC[C@@H](OC)C4)ccn3)c2s1 | 0.25 µg/mL (≈ 0.456 µM) | 0.25 µg/mL (≈ 0.456 µM) | 4 µg/mL (≈ 7.3 µM) | 0.5 µg/mL | 0.009 µg/mL | 0.09 |  |  |
| CCNC(=O)Nc1nc2cc(-c3cnc(C4(O)CCSCC4)nc3)cc(-c3ccccn3)c2s1 | 0.12 µg/mL (≈ 0.244 µM) | 0.5 µg/mL (≈ 1.01 µM) | 2 µg/mL (≈ 4.06 µM) | 1 µg/mL | 0.005 µg/mL |  | 0.25 µg/mL (≈ 0.507 µM) | 4 µg/mL (≈ 8.12 µM) |
| CCNC(=O)Nc1nc2cc(-c3cnc(C(C)(C)O)nc3)cc(-c3cc(CN4CCC(C)(O)C4)ccn3)c2s1 (configuration not stated) | 0.5 µg/mL (≈ 0.913 µM) | 0.25 µg/mL (≈ 0.456 µM) | 8 µg/mL (≈ 14.6 µM) | 0.25 µg/mL | 0.008 µg/mL | 0.194 |  |  |
| CCNC(=O)Nc1nc2cc(-c3cnc(C(O)CC)nc3)cc(-c3ccccn3)c2s1 (racemic) | 0.06 µg/mL (≈ 0.138 µM) | 0.06 µg/mL (≈ 0.138 µM) | 1 µg/mL (≈ 2.3 µM) | 0.25 µg/mL | 0.006 µg/mL |  | 0.25 µg/mL (≈ 0.575 µM) | 1 µg/mL (≈ 2.3 µM) |
| CCNC(=O)Nc1nc2cc(-c3cnc(C(O)CO)nc3)cc(-c3ccccn3)c2s1 (racemic) | 0.12 µg/mL (≈ 0.275 µM) | 0.12 µg/mL (≈ 0.275 µM) | 0.5 µg/mL (≈ 1.15 µM) | 0.5 µg/mL | 0.006 µg/mL |  | 2 µg/mL (≈ 4.58 µM) | 2 µg/mL (≈ 4.58 µM) |
| CCNC(=O)Nc1nc2cc(-c3cnc(C(C)(C)O)nc3)cc(-c3cc(CN4CC[C@H](F)C4)ccn3)c2s1 | 0.12 µg/mL (≈ 0.224 µM) | 0.06 µg/mL (≈ 0.112 µM) | 2 µg/mL (≈ 3.73 µM) | 0.25 µg/mL | 0.008 µg/mL | 0.061 |  |  |
| CCNC(=O)Nc1nc2cc(-c3cnc(C4(O)CCS(=O)(=O)CC4)nc3)cc(-c3ccccn3)c2s1 | 0.25 µg/mL (≈ 0.477 µM) | 0.25 µg/mL (≈ 0.477 µM) | 1 µg/mL (≈ 1.91 µM) | 0.5 µg/mL | 0.006 µg/mL |  | 1 µg/mL (≈ 1.91 µM) | 2 µg/mL (≈ 3.81 µM) |
| CCNC(=O)Nc1nc2cc(-c3cnc([C@@H](O)[C@@H](O)C(F)(F)F)nc3)cc(-c3ccccn3)c2s1 (racemic) | 0.12 µg/mL (≈ 0.238 µM) | 0.12 µg/mL (≈ 0.238 µM) | 0.5 µg/mL (≈ 0.991 µM) | 0.25 µg/mL | 0.004 µg/mL |  | 0.5 µg/mL (≈ 0.991 µM) | 1 µg/mL (≈ 1.98 µM) |
| CCNC(=O)Nc1nc2cc(-c3cnc(C4(O)CCCC4)nc3)cc(-c3ccccn3)c2s1 | 0.03 µg/mL (≈ 0.0651 µM) | 0.12 µg/mL (≈ 0.261 µM) | 1 µg/mL (≈ 2.17 µM) | 0.5 µg/mL | 0.005 µg/mL |  | 0.25 µg/mL (≈ 0.543 µM) | 2 µg/mL (≈ 4.34 µM) |
| CCNC(=O)Nc1nc2cc(-c3cnc(C(C)(C)O)nc3)cc(-c3cc(CN4CC(O)C4)ccn3)c2s1 | 1 µg/mL (≈ 1.92 µM) | 0.25 µg/mL (≈ 0.481 µM) | 2 µg/mL (≈ 3.85 µM) | 1 µg/mL | 0.004 µg/mL | 0.22 |  |  |
| CCNC(=O)Nc1nc2cc(-c3cnc(C(C)(O)CO)nc3)cc(-c3ccccn3)c2s1 (racemic) | 0.12 µg/mL (≈ 0.266 µM) | 0.12 µg/mL (≈ 0.266 µM) | 0.5 µg/mL (≈ 1.11 µM) | 0.25 µg/mL | 0.006 µg/mL |  | 1 µg/mL (≈ 2.22 µM) | 2 µg/mL (≈ 4.44 µM) |
| CCNC(=O)Nc1nc2cc(-c3cnc([C@@H](O)[C@H](O)C(F)F)nc3)cc(-c3ccccn3)c2s1 (racemic) | 0.06 µg/mL (≈ 0.123 µM) | 0.12 µg/mL (≈ 0.247 µM) | 0.25 µg/mL (≈ 0.514 µM) | 0.25 µg/mL | 0.004 µg/mL |  | 0.5 µg/mL (≈ 1.03 µM) | 1 µg/mL (≈ 2.06 µM) |
| CCNC(=O)Nc1nc2cc(-c3cnc(C4(O)CCN(C)CC4)nc3)cc(-c3ccccn3)c2s1 | 1 µg/mL (≈ 2.04 µM) | 1 µg/mL (≈ 2.04 µM) | 8 µg/mL (≈ 16.3 µM) | 0.5 µg/mL | 0.011 µg/mL |  | 8 µg/mL (≈ 16.3 µM) | 8 µg/mL (≈ 16.3 µM) |
